{"source": "ChEMBL document CHEMBL1140861", "about": "“Short antisense oligonucleotides with novel 2'-4' conformationaly restricted nucleoside analogues show improved potency without increased toxicity in animals” (J Med Chem, 2009)", "key": {"[1]": {"tested_on": "Mus musculus", "assay": "Toxicity in BALB/c mouse assessed as increase in liver weight at 4.7 mg/kg, ip administered twice a week for 3 weeks measured after 72 hrs of last dose", "format": "organism-based", "design": "dose 4.7 mg/kg, route intraperitoneal", "details": "in vivo", "method_in_brief": "(§1)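 Male Balb/c mice, 6 weeks old, dosed ip twice weekly for 3 weeks at 0.5, 1.5, 4.7 and 15 mg/kg (two ASOs) or 0.7, 2.3, 7.2 and 23 mg/kg (MOE control); sacrificed 72 h after last dose; ALT, liver PTEN mRNA, liver and spleen weights and body weight gain assessed; ED50 derived; errors as sd.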"}, "[2]": {"species_on_record": "Mus musculus", "assay": "Binding affinity to mouse PTEN mRNA assessed as melting temperature", "method_in_brief": "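Tm of ASO–RNA duplex, i.e. melting temperature of the ASO hybridised to its complementary RNA.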"}, "[3]": {"tested_on": "Mus musculus", "assay": "Toxicity in BALB/c mouse assessed as increase in spleen weight at 0.5 mg/kg, ip administered twice a week for 3 weeks measured after 72 hrs of last dose", "format": "organism-based", "design": "dose 0.5 mg/kg, route intraperitoneal", "details": "in vivo", "method_in_brief": "as §1"}, "[4]": {"tested_on": "Mus musculus", "assay": "Hepatotoxicity in BALB/c mouse assessed as increase in liver ALT level at 15 mg/kg, ip administered twice a week for 3 weeks measured after 72 hrs of last dose", "format": "toxicity, organism-based", "design": "dose 15 mg/kg, route intraperitoneal", "details": "in vivo", "method_in_brief": "as §1"}, "[5]": {"tested_on": "Mus musculus", "assay": "Toxicity in BALB/c mouse assessed as increase in liver weight at 15 mg/kg, ip administered twice a week for 3 weeks measured after 72 hrs of last dose", "format": "organism-based", "design": "dose 15 mg/kg, route intraperitoneal", "details": "in vivo", "method_in_brief": "as §1"}, "[6]": {"tested_on": "Mus musculus", "assay": "Reduction of PTEN mRNA level in BALB/c mouse liver at 32 mg/kg, ip after 72 hrs", "format": "functional, organism-based", "design": "dose 32 mg/kg", "method_in_brief": "(§2)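 Balb/c mice, 6 weeks old, n = 4 per dose group, single ip doses of 32, 66 or 100 mg/kg; killed 72 h after administration; serum ALT and liver PTEN mRNA quantified after sacrifice; errors as sd.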"}, "[7]": {"tested_on": "Mus musculus", "assay": "Metabolic stability in BALB/c mouse liver assessed as antisense oligonucleotide level at 18 mg/kg", "format": "ADME, organism-based", "design": "dose 18 mg/kg", "details": "in vivo"}, "[8]": {"tested_on": "Mus musculus", "assay": "Reduction of PTEN level in ip dosed BALB/c mouse liver at 37 mg/kg by Western blot analysis", "format": "functional, organism-based", "design": "dose 37 mg/kg"}, "[9]": {"tested_on": "bEND", "assay": "Reduction in mouse PTEN mRNA level expressed in mouse bEND cells", "format": "functional, cell-based", "method_in_brief": "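bEND mouse brain endothelial cells transfected with ASO using lipofectin; PTEN mRNA reduction measured over a dose range; IC50 taken from dose-response curves.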"}, "[10]": {"tested_on": "Mus musculus", "assay": "Reduction of PTEN mRNA expression in ip dosed BALB/c mouse administered twice a week for 3 weeks assessed as antisense oligonucleotide level in liver measured after 72 hrs of last dose", "format": "functional, organism-based"}, "[11]": {"tested_on": "Mus musculus", "assay": "Hepatotoxicity in BALB/c mouse assessed as increase in liver ALT level at 4.7 mg/kg, ip administered twice a week for 3 weeks measured after 72 hrs of last dose", "format": "toxicity, organism-based", "design": "dose 4.7 mg/kg, route intraperitoneal", "details": "in vivo", "method_in_brief": "as §1"}, "[12]": {"tested_on": "Mus musculus", "assay": "Reduction of PTEN mRNA level in ip dosed BALB/c mouse liver after 72 hrs", "format": "functional"}, "[13]": {"tested_on": "Mus musculus", "assay": "Toxicity in BALB/c mouse assessed as reduction in body weight at 0.5 mg/kg, ip administered twice a week for 3 weeks measured after 72 hrs of last dose", "format": "organism-based", "design": "dose 0.5 mg/kg, route intraperitoneal", "details": "in vivo", "method_in_brief": "as §1"}, "[14]": {"tested_on": "Mus musculus", "assay": "Reduction of PTEN mRNA level in ip dosed BALB/c mouse liver administered twice a week for 3 weeks measured after 72 hrs of last dose", "format": "functional", "method_in_brief": "as §1"}, "[15]": {"tested_on": "Mus musculus", "assay": "Toxicity in BALB/c mouse assessed as increase in spleen weight at 1.5 mg/kg, ip administered twice a week for 3 weeks measured after 72 hrs of last dose", "format": "organism-based", "design": "dose 1.5 mg/kg, route intraperitoneal", "details": "in vivo", "method_in_brief": "as §1"}, "[16]": {"tested_on": "Mus musculus", "assay": "Toxicity in BALB/c mouse assessed as increase in spleen weight at 15 mg/kg, ip administered twice a week for 3 weeks measured after 72 hrs of last dose", "format": "organism-based", "design": "dose 15 mg/kg, route intraperitoneal", "details": "in vivo", "method_in_brief": "as §1"}, "[17]": {"tested_on": "Mus musculus", "assay": "Reduction of PTEN mRNA level in BALB/c mouse liver at 100 mg/kg, ip after 72 hrs", "format": "functional", "method_in_brief": "as §2"}, "[18]": {"tested_on": "Mus musculus", "assay": "Toxicity in BALB/c mouse assessed as reduction in body weight at 4.7 mg/kg, ip administered twice a week for 3 weeks measured after 72 hrs of last dose", "format": "organism-based", "design": "dose 4.7 mg/kg, route intraperitoneal", "details": "in vivo", "method_in_brief": "as §1"}, "[19]": {"tested_on": "Mus musculus", "assay": "Toxicity in BALB/c mouse assessed as increase in liver weight at 0.5 mg/kg, ip administered twice a week for 3 weeks measured after 72 hrs of last dose", "format": "organism-based", "design": "dose 0.5 mg/kg, route intraperitoneal", "details": "in vivo", "method_in_brief": "as §1"}, "[20]": {"tested_on": "Mus musculus", "assay": "Toxicity in BALB/c mouse assessed as increase in liver weight at 1.5 mg/kg, ip administered twice a week for 3 weeks measured after 72 hrs of last dose", "format": "organism-based", "design": "dose 1.5 mg/kg, route intraperitoneal", "details": "in vivo", "method_in_brief": "as §1"}, "[21]": {"tested_on": "Mus musculus", "assay": "Hepatotoxicity in BALB/c mouse assessed as increase in liver ALT level at 100 mg/kg, ip after 72 hrs", "format": "toxicity, organism-based", "design": "dose 100 mg/kg, route intraperitoneal", "details": "in vivo", "method_in_brief": "as §2"}, "[22]": {"tested_on": "Mus musculus", "assay": "Reduction of PTEN mRNA level in BALB/c mouse liver at 66 mg/kg, ip after 72 hrs", "format": "functional, organism-based", "design": "dose 66 mg/kg", "method_in_brief": "as §2"}, "[23]": {"tested_on": "Mus musculus", "assay": "Toxicity in BALB/c mouse assessed as reduction in body weight at 1.5 mg/kg, ip administered twice a week for 3 weeks measured after 72 hrs of last dose", "format": "organism-based", "design": "dose 1.5 mg/kg, route intraperitoneal", "details": "in vivo", "method_in_brief": "as §1"}, "[24]": {"tested_on": "Mus musculus", "assay": "Hepatotoxicity in BALB/c mouse assessed as increase in liver ALT level at 1.5 mg/kg, ip administered twice a week for 3 weeks measured after 72 hrs of last dose", "format": "toxicity, organism-based", "design": "dose 1.5 mg/kg, route intraperitoneal", "details": "in vivo", "method_in_brief": "as §1"}, "[25]": {"tested_on": "Mus musculus", "assay": "Toxicity in BALB/c mouse assessed as reduction in body weight at 15 mg/kg, ip administered twice a week for 3 weeks measured after 72 hrs of last dose", "format": "organism-based", "design": "dose 15 mg/kg, route intraperitoneal", "details": "in vivo", "method_in_brief": "as §1"}, "[26]": {"tested_on": "Mus musculus", "assay": "Hepatotoxicity in BALB/c mouse assessed as increase in liver ALT level at 0.5 mg/kg, ip administered twice a week for 3 weeks measured after 72 hrs of last dose", "format": "toxicity, organism-based", "design": "dose 0.5 mg/kg, route intraperitoneal", "details": "in vivo", "method_in_brief": "as §1"}, "[27]": {"tested_on": "Mus musculus", "assay": "Toxicity in BALB/c mouse assessed as increase in spleen weight at 4.7 mg/kg, ip administered twice a week for 3 weeks measured after 72 hrs of last dose", "format": "organism-based", "design": "dose 4.7 mg/kg, route intraperitoneal", "details": "in vivo", "method_in_brief": "as §1"}}, "note": "The source made the active and inactive calls. No cut-off for these calls is given here.", "data": [{"smiles": "Cc1cn([C@@H]2O[C@@]3(COP(O)(=S)O[C@H]4[C@H]5O[C@@H](C)[C@]4(COP(O)(=S)O[C@H]4C[C@H](n6cc(C)c(=O)[nH]c6=O)O[C@@H]4COP(O)(=S)O[C@H]4[C@@H](O)[C@H](n6cnc7c6N=CNC7N)O[C@@H]4COP(O)(=S)O[C@H]4[C@@H](O)[C@H](n6cnc7c(=O)[nH]c(N)nc76)O[C@@H]4COP(O)(=S)O[C@H]4[C@@H](O)[C@H](n6ccc(N)nc6=O)O[C@@H]4COP(O)(=S)O[C@H]4[C@@H](O)[C@H](n6cnc7c(N)ncnc76)O[C@@H]4COP(O)(=S)O[C@H]4[C@@H](O)[C@H](n6ccc(N)nc6=O)O[C@@H]4COP(O)(=S)O[C@H]4[C@@H](O)[C@H](n6cc(C)c(=O)[nH]c6=O)O[C@@H]4COP(O)(=S)O[C@H]4[C@@H](O)[C@H](n6cnc7c(=O)[nH]c(N)nc76)O[C@@H]4COP(O)(=S)O[C@H]4[C@@H](O)[C@H](n6cnc7c(=O)[nH]c(N)nc76)O[C@@H]4COP(O)(=S)O[C@H]4[C@@H](O)[C@H](n6ccc(N)nc6=O)O[C@@H]4COP(O)(=S)O[C@H]4[C@H]6O[C@@H](C)[C@]4(COP(O)(=S)O[C@H]4[C@H]7O[C@@H](C)[C@]4(COP(=O)(O)O)O[C@H]7n4ccc(=O)[nH]c4=O)O[C@H]6n4cc(C)c(N)nc4=O)O[C@H]5n4ccc(=O)[nH]c4=O)[C@H](C)O[C@@H]2[C@@H]3O)c(=O)nc1N", "note": "(stereo partly drawn)", "values": [{"measurement": "Activity", "setting": "[1]", "value": "Non-toxic"}, {"measurement": "Tm", "setting": "[2]", "value": 59.1, "unit": "°C"}, {"measurement": "Activity", "setting": "[3]", "value": "Non-toxic"}, {"measurement": "Activity", "setting": "[4]", "value": "Toxic"}, {"measurement": "Activity", "setting": "[5]", "value": "Non-toxic"}, {"measurement": "Activity", "setting": "[6]", "value": "Active"}, {"measurement": "Stability", "setting": "[7]", "value": 25, "unit": "µg/g"}, {"measurement": "Activity", "setting": "[8]", "value": "Active"}, {"measurement": "IC50", "setting": "[9]", "value": 5.8, "unit": "nM"}, {"measurement": "EC50", "setting": "[10]", "value": 6.3, "unit": "µg/g"}, {"measurement": "Activity", "setting": "[11]", "value": "Toxic"}, {"measurement": "ED50", "setting": "[12]", "value": 9, "unit": "mg/kg"}, {"measurement": "Activity", "setting": "[13]", "value": "Toxic"}, {"measurement": "ED50", "setting": "[14]", "value": 2.4, "unit": "mg/kg"}, {"measurement": "Activity", "setting": "[15]", "value": "Non-toxic"}, {"measurement": "Activity", "setting": "[16]", "value": "Non-toxic"}, {"measurement": "Activity", "setting": "[17]", "value": "Active"}, {"measurement": "Activity", "setting": "[17]; route intraperitoneal", "value": ">90", "unit": "%"}, {"measurement": "Activity", "setting": "[18]", "value": "Toxic"}, {"measurement": "Activity", "setting": "[19]", "value": "Non-toxic"}, {"measurement": "Activity", "setting": "[20]", "value": "Non-toxic"}, {"measurement": "Activity", "setting": "[21]", "value": "Non-toxic"}, {"measurement": "Activity", "setting": "[22]", "value": "Active"}, {"measurement": "Activity", "setting": "[23]", "value": "Toxic"}, {"measurement": "Activity", "setting": "[24]", "value": "Toxic"}, {"measurement": "Activity", "setting": "[25]", "value": "Toxic"}, {"measurement": "Activity", "setting": "[26]", "value": "Toxic"}, {"measurement": "Activity", "setting": "[27]", "value": "Non-toxic"}]}]}
